According to ChEMBL document CHEMBL4396880, “Development of Small-Molecules Targeting Receptor Activator of Nuclear Factor-κB Ligand (RANKL)-Receptor Activator of Nuclear Factor-κB (RANK) Protein-Protein Interaction by Structure-Based Virtual Screening and Hit Optimization” (J Med Chem, 2019):
pKd: −log10 of the molar value. Active and inactive are the calls of the source. The calls are words filed in the database; no cut-off is given here. Bridge positions count the residues as written; N and C are the ends. Peptide text beside a SMILES is read from it.

Key:
[1] = target: T1, Tumor necrosis factor ligand superfamily member 11/11A (Mus musculus) (UniProt O35235+O35305); experiment: Inhibition of RANKL-RANK protein-protein interaction in C57/BL6 mouse bone marrow macrophage assessed as suppression of M-CSF/mRANKL-induced osteoclastogenesis by measuring reduction in TRAP activity at 5 uM measured after 3 days by colorimetric assay relative to control
T1 sequence (O35305 31-625 partner limits assumed, one chain of several): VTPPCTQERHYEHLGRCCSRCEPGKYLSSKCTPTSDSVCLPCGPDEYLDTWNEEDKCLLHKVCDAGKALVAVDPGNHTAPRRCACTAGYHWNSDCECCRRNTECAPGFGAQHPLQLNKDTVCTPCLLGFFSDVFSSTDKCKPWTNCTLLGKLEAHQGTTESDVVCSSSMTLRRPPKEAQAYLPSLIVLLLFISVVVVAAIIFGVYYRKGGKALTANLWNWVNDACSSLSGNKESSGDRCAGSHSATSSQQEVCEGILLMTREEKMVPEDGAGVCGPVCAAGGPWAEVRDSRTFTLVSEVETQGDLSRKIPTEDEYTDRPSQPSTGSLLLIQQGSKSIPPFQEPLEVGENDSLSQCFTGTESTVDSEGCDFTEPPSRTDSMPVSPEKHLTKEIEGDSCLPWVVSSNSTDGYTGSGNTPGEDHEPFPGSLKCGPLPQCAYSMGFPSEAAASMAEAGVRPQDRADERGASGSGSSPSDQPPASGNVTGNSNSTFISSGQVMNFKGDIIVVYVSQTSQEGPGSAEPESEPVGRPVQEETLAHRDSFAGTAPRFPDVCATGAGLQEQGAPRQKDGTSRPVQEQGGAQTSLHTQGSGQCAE
Summary of the method: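 BMMs were incubated with the test compound at 5 μM, together with RANKL (50 ng/mL) and M-CSF (20 ng/mL), for 3 days. Osteoclastogenesis was then read out as tartrate-resistant acid phosphatase (TRAP) activity.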

[2] = target: T2, Tumor necrosis factor ligand superfamily member 11 (Mus musculus, UniProt O35235); experiment: Binding affinity to mouse N-terminal His6-Trx-tagged RANKL ectodomain (157 to 316 residues) expressed in Escherichia coli BL21 (DE3) by isothermal titration calorimetric assay
T2 sequence (O35235 whole entry): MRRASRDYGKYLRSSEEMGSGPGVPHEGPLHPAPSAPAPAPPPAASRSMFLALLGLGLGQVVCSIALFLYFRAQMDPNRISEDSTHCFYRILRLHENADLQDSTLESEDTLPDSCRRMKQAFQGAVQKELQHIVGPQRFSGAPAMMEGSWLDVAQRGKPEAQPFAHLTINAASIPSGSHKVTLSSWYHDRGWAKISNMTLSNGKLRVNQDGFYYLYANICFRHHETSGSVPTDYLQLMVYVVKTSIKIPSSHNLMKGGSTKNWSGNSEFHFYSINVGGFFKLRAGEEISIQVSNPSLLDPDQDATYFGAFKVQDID

[3] = target: T3, Tumor necrosis factor ligand superfamily member 11 (Homo sapiens, UniProt O14788); experiment: Binding affinity to human RANKL by surface plasmon resonance analysis
T3 sequence (O14788 whole entry): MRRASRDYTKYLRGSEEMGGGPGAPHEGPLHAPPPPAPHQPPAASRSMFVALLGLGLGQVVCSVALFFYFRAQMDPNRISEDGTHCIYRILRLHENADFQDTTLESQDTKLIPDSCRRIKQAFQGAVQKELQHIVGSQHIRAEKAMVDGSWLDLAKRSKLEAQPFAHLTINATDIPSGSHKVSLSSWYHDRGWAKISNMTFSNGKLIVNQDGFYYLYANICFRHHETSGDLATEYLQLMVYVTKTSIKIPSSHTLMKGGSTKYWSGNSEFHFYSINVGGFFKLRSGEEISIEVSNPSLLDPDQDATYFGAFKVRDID

[4] = target: T1, Tumor necrosis factor ligand superfamily member 11/11A (Mus musculus); experiment: (§1) Inhibition of RANKL-RANK protein-protein interaction in C57/BL6 mouse bone marrow macrophage assessed as suppression of M-CSF/mRANKL-induced osteoclast differentiation by measuring decrease in nuclei number of F-actin ring formation at 5 uM supplemented with fresh medium containing compounds every 2 days for 5 to 6 days by rhodamine phalloidin/DAPI staining-based microscopic analysis; type: protein assay
[5] = Cytotoxicity against M-CSF-stimulated C57/BL6 mouse bone marrow macrophages assessed as cell viability at 10 uM measured after 2 days by MTT assay (reference value: 100%); type: cell-based; conditions: M-CSF-stimulated bone marrow macrophages (BMDM), read-out: Activity
[6] = target: T1, Tumor necrosis factor ligand superfamily member 11/11A (Mus musculus); experiment: as §1, with “multinucleated TRAP+ cells” for “nuclei number of F-actin ring formation”, “TRAP” for “rhodamine phalloidin/DAPI”; type: cell-based
Summary of the method: (§2)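 Bone marrow macrophages were exposed to the test compound at the indicated concentrations for 5 days under M-CSF/RANKL stimulation. TRAP-positive multinucleated cells were then counted as the measure of osteoclast formation.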

[7] = target: T1, Tumor necrosis factor ligand superfamily member 11/11A (Mus musculus); experiment: as §1, with “multinucleated TRAP+ cells” for “nuclei number of F-actin ring formation at 5 uM”, “TRAP” for “rhodamine phalloidin/DAPI”; type: cell-based; summary of the method: as §2
[8] = target: T1, Tumor necrosis factor ligand superfamily member 11/11A (Mus musculus); experiment: as §1, with “size” for “number”; type: protein assay

SMILES | inhibition [1] | further results
Cc1cccc(C)c1NCC(Cc1c[nH]c2ccccc12)NC(=O)CCc1ccccc1 (centres undefined) | 23.1% | 
Cc1ccccc1NC(=O)C(Cc1c[nH]c2ccccc12)NC(=O)CCc1ccccc1 (centres undefined) | 74.2% | 
CC[C@H](C)[C@H](NC(=O)[C@H](CC(C)C)NC(=O)[C@H](Cc1ccc(O)cc1)NC(=O)[C@@H]1CSSC[C@H](NC(=O)[C@@H](N)Cc2ccc(O)cc2)C(=O)N[C@@H](CCC(=O)O)C(=O)N[C@@H]([C@@H](C)CC)C(=O)N[C@@H](CCC(=O)O)C(=O)N[C@@H](Cc2ccccc2)C(=O)N1)C(=O)N[C@@H](CCCNC(=N)N)C(=O)O (H-YCEIEFCYLIR-OH; disulfide 2-7) |  | pKd [2]: 3.55; pKd [3]: 3.55
N=C(N)NCCC[C@H](NC(=O)[C@H](CCCNC(=N)N)NC(=O)[C@H](Cc1ccc(O)cc1)NC(=O)[C@@H]1CSSC[C@H](NC(=O)[C@@H](N)Cc2ccc(O)cc2)C(=O)N[C@@H](Cc2c[nH]c3ccccc23)C(=O)N[C@@H](CC(N)=O)C(=O)N[C@@H](CO)C(=O)N[C@@H](CC(=O)O)C(=O)N[C@@H](CS)C(=O)N[C@@H](CCC(=O)O)C(=O)N[C@@H](CS)C(=O)N1)C(=O)O (H-YCWNSDCECCYRR-OH; disulfide 2-10) |  | pKd [2]: 4.76; pKd [3]: 4.76
Cc1cccc(C)c1NC(=O)C(Cc1c[nH]c2cc(F)ccc12)NC(=O)CCc1ccccc1 (racemic) | 89.4% | inhibition [4]: Dose-dependent effect; pKd [3]: 5.46; viability at 48 h, 10 µM [5]: 103%; inhibition [6]: 100%; inhibition [7]: Dose-dependent effect; inhibition [8]: Dose-dependent effect
Cc1cccc(C)c1NC(=O)C(Cc1c[nH]c2ccccc12)NC(=O)CCc1ccc(Cl)cc1 (racemic) | 89% | inhibition [4]: Dose-dependent effect; pKd [3]: 5.51; viability at 48 h, 10 µM [5]: 102%; inhibition [6]: 100%; inhibition [7]: Dose-dependent effect; inhibition [8]: Dose-dependent effect
Cc1cccc(C)c1NC(=O)C(Cc1c[nH]c2ccccc12)NC(=O)CCc1ccccc1 (racemic) [listing 1 of 2 here] |  | pKd [3]: 5.57; viability at 48 h, 10 µM [5]: 110%
CN(C)c1ccc(NC(=O)C(Cc2c[nH]c3ccccc23)NC(=O)CCc2ccccc2)cc1 (racemic) | 70.6% | 
COc1ccc(CCC(=O)NC(Cc2c[nH]c3ccccc23)C(=O)Nc2c(C)cccc2C)cc1 (racemic) | 16.9% | 
COc1ccc(NC(=O)C(Cc2c[nH]c3ccccc23)NC(=O)CCc2ccccc2)cc1 (racemic) | 59% | 
COc1ccc2[nH]cc(CC(NC(=O)CCc3ccccc3)C(=O)Nc3c(C)cccc3C)c2c1 (racemic) | 84.4% | 
COc1cccc(CCC(=O)NC(Cc2c[nH]c3ccccc23)C(=O)Nc2c(C)cccc2C)c1 (racemic) | 41.7% | 
CS(=O)(=O)c1ccc(NC(=O)C(Cc2c[nH]c3ccccc23)NC(=O)CCc2ccccc2)cc1 (racemic) | 69.9% | 
Cc1ccc(NC(=O)C(Cc2c[nH]c3ccccc23)NC(=O)CCc2ccccc2)cc1 (racemic) | 69.9% | 
Cc1cccc(C)c1NC(=O)C(Cc1c[nH]c2ccc(F)cc12)NC(=O)CCc1ccccc1 (racemic) | 83.9% | 
Cc1cccc(C)c1NC(=O)C(Cc1c[nH]c2ccccc12)NC(=O)CCC1CC1 (racemic) | 57.4% | 
Cc1cccc(C)c1NC(=O)C(Cc1c[nH]c2ccccc12)NC(=O)CCC1CCCC1 (racemic) | 14% | 
Cc1cccc(C)c1NC(=O)C(Cc1c[nH]c2ccccc12)NC(=O)CCC1CCCCC1 (racemic) | 35.4% | 
Cc1cccc(C)c1NC(=O)C(Cc1c[nH]c2ccccc12)NC(=O)CCCCc1ccccc1 (racemic) | 82% | 
Cc1cccc(C)c1NC(=O)C(Cc1c[nH]c2ccccc12)NC(=O)CCCc1ccccc1 (racemic) | 79.3% | 

SMILES | inhibition [1] | further results
Cc1cccc(C)c1NC(=O)C(Cc1c[nH]c2ccccc12)NC(=O)CCc1ccc(F)cc1 (racemic) | 33.6% | 
Cc1cccc(C)c1NC(=O)C(Cc1c[nH]c2ccccc12)NC(=O)CCc1cccc(Cl)c1 (racemic) | 69.5% | 
Cc1cccc(C)c1NC(=O)C(Cc1c[nH]c2ccccc12)NC(=O)CCc1cccc(F)c1 (racemic) | 56.8% | 
Cc1cccc(C)c1NC(=O)C(Cc1c[nH]c2ccccc12)NC(=O)CCc1ccccc1 (racemic) [listing 2 of 2 here] | 90.3% | inhibition [4]: Dose-dependent effect; inhibition [6]: 100%; inhibition [7]: Dose-dependent effect; inhibition [8]: Dose-dependent effect
Cc1cccc(C)c1NC(=O)C(Cc1c[nH]c2ccccc12)NC(=O)CCc1cccnc1 (racemic) | 66.5% | 
Cc1cccc(C)c1NC(=O)C(Cc1c[nH]c2ccccc12)NC(=O)CCc1cccs1 (racemic) | 65.4% | 
Cc1cccc(C)c1NC(=O)C(Cc1c[nH]c2ccccc12)NC(=O)CCc1ccncc1 (racemic) | 41.4% | 
Cc1cccc(C)c1NC(=O)C(Cc1c[nH]c2ccccc12)NC(=O)CCc1ccsc1 (racemic) | 52.2% | 
Cc1cccc(C)c1NC(=O)C(Cc1c[nH]c2ccccc12)NC(=O)CCc1nccs1 (racemic) | 86.3% | 
Cc1cccc(C)c1NC(=O)C(Cc1c[nH]c2ccccc12)NC(=O)Cc1ccccc1 (racemic) | 52.1% | 
Cc1cccc(C)c1NC(=O)C(Cc1c[nH]c2ccccc12)NCCCCCc1ccccc1 (racemic) | 87.2% | 
Cc1cccc(C)c1NC(=O)C(Cc1c[nH]c2ccccc12)NCCCCc1ccccc1 (racemic) | 83.3% | 
Cc1cccc(C)c1NC(=O)C(Cc1c[nH]c2ccccc12)NCCc1ccccc1 (racemic) | 76.5% | 
O=C(CCc1ccccc1)NC(Cc1c[nH]c2ccccc12)C(=O)Nc1ccc(C(F)(F)F)cc1 (racemic) | 72% | 
O=C(CCc1ccccc1)NC(Cc1c[nH]c2ccccc12)C(=O)Nc1ccc(F)cc1 (racemic) | 70.3% | 
O=C(CCc1ccccc1)NC(Cc1c[nH]c2ccccc12)C(=O)Nc1ccc(N2CCOCC2)cc1 (racemic) | 64.8% | 
O=C(CCc1ccccc1)NC(Cc1c[nH]c2ccccc12)C(=O)Nc1ccccc1 (racemic) | 55.3% | 
O=C(CCc1ccccc1)NC(Cc1c[nH]c2ccccc12)C(=O)Nc1ccccc1F (racemic) | 74% | 
Cc1cccc(C)c1NC(=O)C(Cc1c[nH]c2ccccc12)NC(=O)CCc1ccccc1 (single isomer, unassigned; (+)) | Active | 
Cc1cccc(C)c1NC(=O)C(Cc1c[nH]c2ccccc12)NC(=O)CCc1ccccc1 (single isomer, unassigned; (-)) | Active | 
